Broadly, the Km is the substrate concentration at which the rate is half of its maximum. By kcat is commonly meant the number of substrate molecules converted per active site and unit of time at saturation. Broadly, the kcat/Km is the second-order rate constant that governs catalysis at low substrate concentration. As usually defined, the Ki is the equilibrium dissociation constant of an inhibitor or competing ligand from its target. Low readings indicate higher affinity, high ones lower affinity.

The results in this text go back to ChEMBL document CHEMBL1629686, “Substrate selectivity and a novel role in inhibitor discrimination by residue 237 in the KPC-2 beta-lactamase” (Antimicrob Agents Chemother, 2010).

Data set [1] concerns Klebsiella pneumoniae. As to the kind of experiment: Activity of Klebsiella pneumoniae 1534 beta-lactamase KPC-2 T237S mutant by spectrophotometric analysis. Put shortly: (§1)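 Purified KPC-2 variant enzymes (periplasmic lysate from E. coli, preparative isoelectric focusing). Hydrolysis followed by diode-array spectrophotometry in 10 mM PBS, pH 7.4, room temperature. Enzyme at 10 nM with substrate in molar excess for pseudo-first-order conditions. Vmax and Km came from a nonlinear least-squares Michaelis-Menten fit.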

The subject of data set [2] is Klebsiella pneumoniae. As to the kind of experiment: Ratio of Kcat/Km for Klebsiella pneumoniae 1534 beta-lactamase KPC-2 T237S mutant by spectrophotometric analysis. Put shortly: as §1
Data set [3] deals with Klebsiella pneumoniae. As to the kind of experiment: Activity of Klebsiella pneumoniae 1534 beta-lactamase KPC-2 T237A mutant by spectrophotometric analysis. Put shortly:
as §1

Data set [4] concerns Klebsiella pneumoniae. As to the kind of experiment: Ratio of Kcat/Km for Klebsiella pneumoniae 1534 beta-lactamase KPC-2 T237A mutant by spectrophotometric analysis. Put shortly:
as §1

In data set [5] the test system is Klebsiella pneumoniae. As to the kind of experiment: Selectivity index, Ratio of Kcat/Km for Klebsiella pneumoniae 1534 beta-lactamase KPC-2 T237S mutant to ratio of Kcat/Km for Klebsiella pneumoniae 1534 beta-lactamase KPC-2 by spectrophotometric analysis. Put shortly:
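Kinetics used purified enzymes in 10 mM PBS, pH 7.4, room temperature, with 10 nM enzyme and substrate in excess. Km and Vmax came from a Michaelis-Menten fit. kcat/Km of the variant was compared with wild type as ΔΔG = −RT ln of the kcat/Km ratio.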

The subject of data set [6] is Klebsiella pneumoniae. As to the kind of experiment: Activity of Klebsiella pneumoniae 1534 beta-lactamase KPC-2 T237E mutant by spectrophotometric analysis. Put shortly: as §1
Data set [7] has as its system Klebsiella pneumoniae. As to the kind of experiment: Ratio of Kcat/Km for Klebsiella pneumoniae 1534 beta-lactamase KPC-2 T237E mutant by spectrophotometric analysis. Put shortly: as §1
The nature of data set [8]: Inhibition of Klebsiella pneumoniae 1534 beta-lactamase KPC-2 T237S mutant by competitive assay. Put shortly:
(§2)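 Direct competition assay at steady state with purified enzyme at 10 nM. Inhibitor was varied from 5 μM to 5 mM, with nitrocefin 100 μM final as reporter substrate. 1/v0 was plotted against [I], and Ki(observed) was taken as y-intercept divided by slope. This was corrected by 1 + [S]/Km(nitrocefin).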

A short description of data set [9]: Inhibition of Klebsiella pneumoniae 1534 beta-lactamase KPC-2 T237A mutant by competitive assay. Put shortly: as §2
Data set [10] concerns Klebsiella pneumoniae. As to the kind of experiment: Ratio of Ki for Klebsiella pneumoniae 1534 beta-lactamase KPC-2 T237S mutant to Ki for Klebsiella pneumoniae wild type beta-lactamase KPC-2 by competitive assay. Put shortly: as §2
Data set [11] has as its system Klebsiella pneumoniae. As to the kind of experiment: Ratio of Ki for Klebsiella pneumoniae 1534 beta-lactamase KPC-2 T237A mutant to Ki for wild type Klebsiella pneumoniae beta-lactamase KPC-2 by competitive assay.
Substrate in data set [12]: CC(=O)OCC1=C(C(=O)O)N2C(=O)[C@@H](NC(=O)Cc3cccs3)[C@H]2SC1
As to the kind of experiment: (§3) Ratio of Kcat/Km for Klebsiella pneumoniae 1534 beta-lactamase KPC-2 by spectrophotometric analysis. Put shortly:
(§4)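 Purified KPC-2 was expressed in E. coli (DH10B or IPTG-induced Origami2 DE3 pLys), released by periplasmic lysis, and purified by preparative isoelectric focusing. It was assayed at 10 nM in 10 mM PBS pH 7.4 at room temperature, with substrate in molar excess for pseudo-first-order conditions. Hydrolysis was read on a diode-array spectrophotometer, and Vmax and Km came from nonlinear least-squares Michaelis-Menten fits.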

Substrate in data set [13]: CCN1CCN(C(=O)N[C@@H](C(=O)N[C@@H]2C(=O)N3[C@@H]2SC(C)(C)[C@@H]3C(=O)O)c2ccccc2)C(=O)C1=O
The description is as §3. Put shortly: as §4

Substrate in data set [14]: CO/N=C(\C(=O)N[C@@H]1C(=O)N2C(C(=O)O)=C(COC(C)=O)CS[C@H]12)c1csc(N)n1
The description is as §3. Put shortly:
as §4

Substrate in data set [15]: C[C@@H](O)[C@H]1C(=O)N2C(C(=O)O)=C(SCCNC=N)C[C@H]12
The data set is described as §3. Put shortly:
as §4

Substrate in data set [16]: O=C(Cc1cccs1)N[C@@H]1C(=O)N2C(C(=O)O)=C(/C=C/c3ccc([N+](=O)[O-])cc3[N+](=O)[O-])CS[C@H]12
The description is as §3. Put shortly:
as §4

Substrate in data set [17]: CC(=O)OCC1=C(C(=O)O)N2C(=O)[C@@H](NC(=O)Cc3cccs3)[C@H]2SC1
As to the kind of experiment: (§5) Activity of Klebsiella pneumoniae 1534 beta-lactamase KPC-2 by spectrophotometric analysis. Put shortly: as §4

Substrate in data set [18]: CCN1CCN(C(=O)N[C@@H](C(=O)N[C@@H]2C(=O)N3[C@@H]2SC(C)(C)[C@@H]3C(=O)O)c2ccccc2)C(=O)C1=O
The description is as §5. Put shortly: as §4

Substrate in data set [19]: CO/N=C(\C(=O)N[C@@H]1C(=O)N2C(C(=O)O)=C(COC(C)=O)CS[C@H]12)c1csc(N)n1
Described as §5. Put shortly:
as §4

Substrate in data set [20]: C[C@@H](O)[C@H]1C(=O)N2C(C(=O)O)=C(SCCNC=N)C[C@H]12
Described as §5. Put shortly: as §4

Substrate in data set [21]: O=C(Cc1cccs1)N[C@@H]1C(=O)N2C(C(=O)O)=C(/C=C/c3ccc([N+](=O)[O-])cc3[N+](=O)[O-])CS[C@H]12
The description is as §5. Put shortly:
as §4

`O=C(Cc1cccs1)N[C@@H]1C(=O)N2C(C(=O)O)=C(/C=C/c3ccc([N+](=O)[O-])cc3[N+](=O)[O-])CS[C@H]12`: the Km is 5 µM in the data set on Klebsiella pneumoniae [1], 15 µM in the data set with Klebsiella pneumoniae [3] and 167 µM in the data set with Klebsiella pneumoniae [6]. Moreover, the kcat is 50 s⁻¹ in the data set on Klebsiella pneumoniae [1], 191 s⁻¹ with Klebsiella pneumoniae [3] and 92 s⁻¹ in the data set with Klebsiella pneumoniae [6]. Further, the values for the kcat/Km in the data set with Klebsiella pneumoniae [2], with Klebsiella pneumoniae [4] and with Klebsiella pneumoniae [7] were 10 µM⁻¹ s⁻¹, 13 µM⁻¹ s⁻¹ and 0.6 µM⁻¹ s⁻¹, respectively. Also, in the data set on Klebsiella pneumoniae [5], the fold change (FC) was 2.7.

As to `O=C(O)[C@H]1/C(=C/CO)O[C@@H]2CC(=O)N21` [CLAVULANIC ACID], the results for the Ki in data set [8] and in data set [9] were 13 µM and 55 µM, respectively. Besides, the fold change (FC) is 1.7 in the data set on Klebsiella pneumoniae [10] and 5 with Klebsiella pneumoniae [11].

B1: Carbapenem-hydrolyzing beta-lactamase KPC (Klebsiella pneumoniae), Q9F663 (protein)
chain: MSLYRRLVLLSCLSWPLAGFSATALTNLVAEPFAKLEQDFGGSIGVYAMDTGSGATVSYRAEERFPLCSSFKGFLAAAVLARSQQQAGLLDTPIRYGKNALVPWSPISEKYLTTGMTVAELSAAAVQYSDNAAANLLLKELGGPAGLTAFMRSIGDTTFRLDRWELELNSAIPGDARDTSSPRAVTESLQKLTLGSALAAPQRQQFVDWLKGNTTGNHRIRAAVPADWAVGDKTGTCGVYGTANDYAVVWPTGRAPIVLAVYTRAPNKDDKHSEAVIAAAARLALEGLGVNGQ
As to B1, the kcat/Km in data set [12] was determined as 3.1 µM⁻¹ s⁻¹; in [13] it was 3.4 µM⁻¹ s⁻¹; in data set [14], 0.7 µM⁻¹ s⁻¹; in data set [15], 1 µM⁻¹ s⁻¹; in [16], 8.7 µM⁻¹ s⁻¹. Further, the Km in data set [17] was 14 µM; in data set [18], 15 µM; in data set [19] it was 207 µM; in data set [20], 19 µM; in data set [21] it was 6 µM. The kcat in [17] turned out to be 44 s⁻¹; in data set [18], 51 s⁻¹; in data set [19], 142 s⁻¹; in data set [20], 19 s⁻¹; in data set [21], 52 s⁻¹.
